Reference: ChEMBL document CHEMBL1148114, “New antiinfective and human 5-HT2 receptor binding natural and semisynthetic compounds from the Jamaican sponge Smenospongia aurea” (J Nat Prod, 2002)
pIC50, pKi: −log10 of the molar value. ≈ marks a conversion by molar mass, not a printed value. Calls of active or inactive are those of the source. The rule behind the calls is not given here.

How the values were obtained:
[1] = target: T1, 5-hydroxytryptamine receptor 2C (Homo sapiens, UniProt P28335); assay: Displacement of [3H]mesulergine form human cloned 5HT2C receptor expressed in african green monkey COS7 cells at 30 uM by scintillation spectroscopy; format: cell-based; details: cos-7
T1 sequence (P28335 whole entry): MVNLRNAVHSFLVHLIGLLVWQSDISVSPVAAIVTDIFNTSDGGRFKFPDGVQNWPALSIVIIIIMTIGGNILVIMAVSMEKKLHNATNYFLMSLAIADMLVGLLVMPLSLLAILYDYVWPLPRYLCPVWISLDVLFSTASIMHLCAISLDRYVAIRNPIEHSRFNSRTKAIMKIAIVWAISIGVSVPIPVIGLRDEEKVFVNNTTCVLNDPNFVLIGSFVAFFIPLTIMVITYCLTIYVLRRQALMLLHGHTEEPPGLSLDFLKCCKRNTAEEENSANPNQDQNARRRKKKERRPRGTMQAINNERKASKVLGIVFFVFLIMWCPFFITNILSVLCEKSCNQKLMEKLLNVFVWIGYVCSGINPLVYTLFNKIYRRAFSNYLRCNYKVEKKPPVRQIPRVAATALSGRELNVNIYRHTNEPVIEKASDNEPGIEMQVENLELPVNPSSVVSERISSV
Summary of the method: (§1)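 Single-point competition on transfected COS-7 membranes (human 5-HT2A with [3H]methylspiperone; 5-HT2C with [3H]mesulergine), 50 mM Tris pH 7.4, 2 h at 25 °C; 10 µM mianserin defines nonspecific binding; filter-bound radioactivity counted by scintillation. DMSO stock 10 mM, diluted at least 1:100 in assay.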

[2] = target: T2, 5-hydroxytryptamine receptor 2A (Homo sapiens, UniProt P28223); assay: Displacement of [3H]methylspiperone form human cloned 5HT2A receptor expressed in african green monkey COS7 cells at 30 uM by scintillation spectroscopy; format: cell-based; details: cos-7; summary of the method: as §1
[3] = organism: Homo sapiens; assay: Displacement of [3H]methylspiperone form human cloned dopamine 4.2 receptor
[4] = system: Vero; assay: Cytotoxicity against african green monkey Vero cells at 4.76 ug/mL; format: cell-based; details: chlorocebus sabaeus
Summary of the method: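 Vero (African green monkey kidney) cells exposed to compound at 4.76 µg/mL to assess cytotoxicity.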

[5] = Selectivity index, ratio of IC50 for african green monkey (Cercopithecus aethiops) Vero cells to IC50 for Plasmodium falciparum D6; format: toxicity, cell-based; details: read-out: Selectivity Index
[6] = system: Plasmodium falciparum; assay: Antimalarial activity against Plasmodium falciparum D6; format: functional, organism-based
[7] = target: T2, 5-hydroxytryptamine receptor 2A; assay: Displacement of [3H]methylspiperone form human cloned 5HT2A receptor expressed in african green monkey COS7 cells by scintillation spectroscopy; format: cell-based, COS-7
Summary of the method: (§2)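 Transiently CaPO4-transfected COS-7 membranes carrying human 5-HT2A ([3H]methylspiperone) or 5-HT2C ([3H]mesulergine); equilibrium competition in 50 mM Tris pH 7.4, 2 h at 25 °C; nonspecific binding with 10 µM mianserin; filtration on PEI-treated GF/C, scintillation counting. Compounds from 10 mM DMSO stock diluted ≥1:100. Triplicate points, three experiments; Ki via Cheng-Prusoff, geometric means.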

[8] = target: T1, 5-hydroxytryptamine receptor 2C; assay: Displacement of [3H]mesulergine form human cloned 5HT2C receptor expressed in african green monkey COS7 cells by scintillation spectroscopy; format: cell-based, COS-7; summary of the method: as §2
[9] = system: Mycobacterium tuberculosis; assay: Antitubercular activity against Mycobacterium tuberculosis H37Rv at 6.25 ug/mL; format: functional
[10] = system: Mycobacterium tuberculosis; assay: Antitubercular activity against Mycobacterium tuberculosis H37Rv; format: functional; details: for MIC: Mycobacterium tuberculosis, H37Rv
[11] = target: T3, Plasmepsin II (Plasmodium falciparum, UniProt P46925); assay: Inhibition of Plasmodium falciparum plasmepsin-2 by FRET assay
[12] = target: T3, Plasmepsin II; assay: Inhibition of Plasmodium falciparum plasmepsin-2 by fluorescence polarization assay
[13] = Plasmodium falciparum, D6, read-out: IC50

T2 sequence (P28223 whole entry): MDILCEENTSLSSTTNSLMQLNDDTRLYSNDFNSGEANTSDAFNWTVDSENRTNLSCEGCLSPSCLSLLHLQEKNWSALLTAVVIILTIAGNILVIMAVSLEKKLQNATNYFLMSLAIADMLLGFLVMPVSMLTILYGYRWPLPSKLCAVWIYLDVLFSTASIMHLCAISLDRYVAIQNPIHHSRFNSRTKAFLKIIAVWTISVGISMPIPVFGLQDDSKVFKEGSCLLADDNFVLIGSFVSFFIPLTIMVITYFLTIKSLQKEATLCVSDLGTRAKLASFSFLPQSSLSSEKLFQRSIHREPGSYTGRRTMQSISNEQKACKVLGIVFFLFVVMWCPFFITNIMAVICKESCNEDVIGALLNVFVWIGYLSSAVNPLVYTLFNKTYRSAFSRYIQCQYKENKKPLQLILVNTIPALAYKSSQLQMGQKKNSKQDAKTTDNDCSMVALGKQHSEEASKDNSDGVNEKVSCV
T3 sequence (P46925 whole entry): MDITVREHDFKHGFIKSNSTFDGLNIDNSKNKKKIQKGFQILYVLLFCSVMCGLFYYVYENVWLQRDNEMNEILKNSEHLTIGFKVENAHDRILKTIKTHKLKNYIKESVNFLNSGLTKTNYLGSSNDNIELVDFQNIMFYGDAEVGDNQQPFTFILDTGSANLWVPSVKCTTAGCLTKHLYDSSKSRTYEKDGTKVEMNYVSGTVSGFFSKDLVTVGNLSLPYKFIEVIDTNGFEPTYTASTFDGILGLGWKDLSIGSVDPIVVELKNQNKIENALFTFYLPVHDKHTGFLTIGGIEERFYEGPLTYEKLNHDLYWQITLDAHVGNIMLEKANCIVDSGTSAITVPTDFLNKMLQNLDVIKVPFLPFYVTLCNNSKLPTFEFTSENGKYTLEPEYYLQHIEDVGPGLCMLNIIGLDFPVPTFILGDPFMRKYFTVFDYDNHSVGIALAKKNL

SMILES | Ki [1] | Ki [2] | Activity [3] | Activity [4] | selectivity ratio [5] | IC50 [6, 13] | pKi [7] | pKi [8] | inhibition at 6.25 µg/mL [9] | inhibition (INH) [10] | MIC [10] | IC50 [6] | pIC50 [11] | inhibition ([7]; COS-7, concentration not given here) | pIC50 [12]
O=C1C(=O)c2[nH]cc3c2C(=C1Br)NCC3 [MAKALUVAMINE O] | Not Active | Not Active | inactive | Non-toxic | > 5.1 | 0.94 µg/mL (≈ 3.52 µM) | – | – | – | – | – | – | – | – | –
CN1C(=N)N(C)/C(=C/c2c[nH]c3cc(Br)ccc23)C1=O | – | – | inactive | Non-toxic | > 14 | 0.34 µg/mL (≈ 1.02 µM) | 5.70 | 6.48 | – | – | – | – | – | – | –
C[C@H]1CC[C@H]2C(C)(C)CCC[C@]23Oc2ccc(O)cc2C[C@]13C [AUREOL] | – | – | inactive | Non-toxic | – | – | – | – | 31% | 31% | > 6.25 µg/mL | Not Active | – | – | –
C/N=C1\N(C)C(=O)/C(=C\c2c[nH]c3ccccc23)N1C [METHYLAPLYSINOPSIN] | Not Active | Not Active | inactive | Non-toxic | – | – | – | – | – | – | – | Not Active | – | – | –
CC/N=C1\N(C)C(=O)/C(=C\c2c[nH]c3ccccc23)N1C | – | – | inactive | Non-toxic | – | – | 5.77 | 5.46 | – | – | – | Not Active | – | – | –
C[C@H]1CC[C@H]2C(C)(C)CCC[C@]23Oc2ccc(OC(=S)N(C)C)cc2C[C@]13C | – | – | inactive | Non-toxic | > 55 | 0.087 µg/mL (≈ 0.217 µM) | – | – | 100% | 100% | < 6.25 µg/mL | – | – | – | –
C[C@H]1CC[C@H]2C(C)(C)CCC[C@]23Oc2ccc(O)c(Cl)c2C[C@]13C | – | – | inactive | Non-toxic | > 1.4 | 3.4 µg/mL (≈ 9.74 µM) | – | – | 38% | – | – | – | – | – | –
CN1C(=N)N/C(=C/c2c[nH]c3cc(Br)ccc23)C1=O | – | – | inactive | Non-toxic | > 4.3 | 1.1 µg/mL (≈ 3.45 µM) | < 4.00 | 5.64 | – | – | – | – | 4.28 | 10% | 4.18
CN1C(=N)N/C(=C/c2c[nH]c3ccccc23)C1=O | Not Active | Not Active | inactive | Non-toxic | – | – | – | – | – | – | – | Not Active | – | – | –
C/N=C1\NC(=O)/C(=C\c2c[nH]c3ccccc23)N1C [ISOPLYSIN A] | Not Active | Not Active | inactive | Non-toxic | > 4.9 | 0.97 µg/mL (≈ 3.81 µM) | – | – | – | – | – | – | – | – | –
COc1ccc2c(c1)C[C@]1(C)[C@@H](C)CC[C@H]3C(C)(C)CCC[C@]31O2 | – | – | inactive | Non-toxic | – | – | – | – | 53% | – | – | Not Active | – | – | –
CC(=O)Oc1ccc2c(c1)C[C@]1(C)[C@@H](C)CC[C@H]3C(C)(C)CCC[C@]31O2 [AUREOL ACETATE] | – | – | inactive | Non-toxic | – | – | – | – | 34% | – | – | Not Active | – | – | –
